Data published in PubChem BioAssay.
The source made the active and inactive calls.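 Rule for the calls, unless noted: active = Her2 level under about 52% in both replicate screens, with viability over 70% of control (limit read from the data); inconclusive = Her2 under the limit in one screen only, or viability under 70%; inactive = Her2 level above the set limit.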

Legend:
[1] = Her2 expression decrease, cell viability multiplex – SKBR3 breast tumor cells, AlphaScreen, ATP viability, primary screen (AID 461); conditions: SKBR3 Her2 protein level, 18-24 h, measured here: SKBR3 viability, ATP luminescence, at 10 µM;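 for Her2 level: lower value means less Her2 protein in the cells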;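 for viability: percent of carrier control wells set as 100% viability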
[2] = biological target: Receptor tyrosine-protein kinase erbB-2 (Homo sapiens) (UniProt P04626); assay: as above; conditions: 18-24 h, at 10 µM, stronger effect = lower value
[3] = reduced viability of SK-BR-3 breast cancer cells – cell-based, 24 h, human, pilot screen (AID 572;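 active = viability at or below 10% of carrier control in both of two separate runs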;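 note: compound exposure lasted between 18 and 24 h rather than exactly 24 h; 100% = carrier-treated control wells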); conditions: SK-BR-3 viability, CellTiter-Glo luminescence, at 10 µM, stronger effect = lower value
[4] = HUVEC growth inhibition – cell-based, human, primary screen (AID 575;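 active = viability at or below 30% in both replicate assays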;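 note: 100% = median of untreated cell wells with 0.1% DMSO on each plate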); conditions: HUVEC proliferation, CellTiter-Glo luminescence, 72 h; at 10 µM; stronger effect = lower value
Summary of the method: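 Timing: 72 h treatment at 37 °C; material: HUVEC primary cells; technique: CellTiter-Glo luminescence measuring cellular ATP; controls: vehicle and MePR control wells; measure: percent of median DMSO-control luminescence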

[5] = H69AR cell proliferation blockers – human, duplicate replicates, primary screen (AID 580;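 active = viability at or under a set limit in both replicates, limit being median viability minus 3 SD, cut at about 48% in these data, passing the limit was not always enough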;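 note: 100% = mean luminescence of untreated wells and 0% = no signal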); conditions: H69AR lung tumor cells viability, ATP luminescence, 72 h; at 10 µM; stronger effect = lower value
[6] = MRP1 drug-resistance reversers in H69AR cells – cell-based, doxorubicin co-treatment, pilot screen (AID 601;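 active = viability loss from added drug above about 55%, and viability with drug at most 40%, in both replicates, limit read from the data, passing the limit was not always enough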); conditions: CellTiter-Glo, 72 h, at 10 µM; for differential viability (reversal): stronger effect = higher value
[7] = yeast transport mutant growth inhibition pilot in 384-well plates, post-Golgi transport modulator project (AID 636; in the data active = inhibition above about 31%); conditions: absorbance 615 nm, about 18 h, stronger effect = higher value
[8] = growth suppression of yeast trafficking mutant, preliminary HTS, modulators of trafficking downstream of Golgi apparatus project, 1536-format plate, OD 615 nm (AID 637; in the data active = inhibition above about 30%); conditions: yeast transport mutant growth, absorbance 615 nm, 18 h; stronger effect = higher value
[9] = H69AR cells + 2 uM doxorubicin, measured here: viability with 2 uM doxorubicin, stronger effect = lower value
[10] = H69AR cells, compound alone cytotoxicity

Chain of Receptor tyrosine-protein kinase erbB-2 (Homo sapiens) (P04626 whole entry, looked up): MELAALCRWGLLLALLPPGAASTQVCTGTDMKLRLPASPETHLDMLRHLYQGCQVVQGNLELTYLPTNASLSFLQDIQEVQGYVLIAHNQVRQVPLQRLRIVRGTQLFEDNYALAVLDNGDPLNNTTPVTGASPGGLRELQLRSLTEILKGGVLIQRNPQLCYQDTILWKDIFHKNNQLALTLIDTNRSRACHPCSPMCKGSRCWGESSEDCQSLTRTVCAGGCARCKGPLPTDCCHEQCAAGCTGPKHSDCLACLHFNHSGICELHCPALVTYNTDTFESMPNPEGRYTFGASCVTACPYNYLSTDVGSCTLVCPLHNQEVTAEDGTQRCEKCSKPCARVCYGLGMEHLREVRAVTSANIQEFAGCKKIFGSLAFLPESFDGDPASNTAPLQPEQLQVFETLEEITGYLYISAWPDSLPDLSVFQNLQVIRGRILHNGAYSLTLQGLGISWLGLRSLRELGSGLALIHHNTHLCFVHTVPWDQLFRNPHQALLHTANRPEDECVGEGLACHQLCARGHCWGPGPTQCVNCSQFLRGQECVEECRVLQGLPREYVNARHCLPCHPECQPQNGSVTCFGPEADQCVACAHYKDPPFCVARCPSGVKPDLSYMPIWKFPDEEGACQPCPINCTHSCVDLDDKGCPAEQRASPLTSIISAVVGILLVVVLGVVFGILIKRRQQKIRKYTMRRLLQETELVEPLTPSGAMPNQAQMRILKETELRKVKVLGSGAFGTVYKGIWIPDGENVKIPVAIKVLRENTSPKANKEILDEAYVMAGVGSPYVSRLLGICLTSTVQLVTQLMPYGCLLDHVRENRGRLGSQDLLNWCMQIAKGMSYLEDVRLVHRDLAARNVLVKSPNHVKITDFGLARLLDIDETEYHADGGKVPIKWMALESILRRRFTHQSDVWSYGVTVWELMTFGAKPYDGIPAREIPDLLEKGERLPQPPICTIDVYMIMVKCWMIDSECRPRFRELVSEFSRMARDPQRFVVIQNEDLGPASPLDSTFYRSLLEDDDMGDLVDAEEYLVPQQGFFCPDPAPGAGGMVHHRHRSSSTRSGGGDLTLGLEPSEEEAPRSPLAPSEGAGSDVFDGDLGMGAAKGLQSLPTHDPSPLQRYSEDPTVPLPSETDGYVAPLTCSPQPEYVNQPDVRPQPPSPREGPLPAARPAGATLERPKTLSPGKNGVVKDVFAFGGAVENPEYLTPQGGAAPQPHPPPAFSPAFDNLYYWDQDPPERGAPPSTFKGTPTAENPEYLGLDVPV

SMILES	viability [1]	Her2 level [2]	viability [3]	viability [4]	viability [5]	differential viability (reversal) ([6]; H69AR cells + 2 uM doxorubicin)	viability [6, 9]	viability [6, 10]	inhibition [7]	inhibition [8]
CCOC(=O)CC1=C(C(=O)OCC)C(c2ccc(C)o2)C(C#N)=C(N)O1 (stereo not given)	95%	104% (inactive)	95% (inactive)	107% (inactive)	85.6% (inactive)	8.26% (inactive)	77.3%	85.6%	0.65% (inactive)	-9.05% (inactive)
COCCNC(=O)CCc1nc(-c2ccccc2)no1	87%	103% (inactive)	87% (inactive)	92.6% (inactive)	103% (inactive)	5.2% (inactive)	98.1%	103%	-3.47% (inactive)	2.7% (inactive)
Cc1ccccc1NC(=O)N1C2CCCC1CC(NC(=O)C1CC1)C2 (stereo not given)	104%	95% (inactive)	104% (inactive)	94% (inactive)	104% (inactive)	10.3% (inactive)	93.9%	104%	-7.07% (inactive)	9.02% (inactive)
CN(C(=O)c1ccno1)c1nnc(-c2cnccn2)s1	107%	102% (inactive)	107% (inactive)	108% (inactive)	103% (inactive)	6.98% (inactive)	95.9%	103%	-6.22% (inactive)	1.83% (inactive)
Cc1cc2cc(CN(CC3CCCO3)C(=O)c3cnccn3)c(=O)[nH]c2cc1C (stereo not given)	75%	130% (inactive)	75% (inactive)	89.9% (inactive)	92.3% (inactive)	6.07% (inactive)	86.3%	92.3%	-0.8% (inactive)	-4.59% (inactive)
CCOc1ccc(Nc2nc(Cc3nnc(SCC(N)=O)o3)cs2)cc1	106%	88% (inactive)	106% (inactive)	89.8% (inactive)	93.6% (inactive)	13.2% (inactive)	80.4%	93.6%	-6.1% (inactive)	-2.7% (inactive)
CN1C(=S)SC(C)(NO)C1(C)C (stereo not given)	90%	95.5% (inactive)	90% (inactive)	97% (inactive)	104% (inactive)	5.95% (inactive)	98.4%	104%	-0.27% (inactive)	-9.52% (inactive)
O=S(=O)(c1cc(Cl)ccc1Br)N1CCOCC1	95.5%	108% (inactive)	95.5% (inactive)	103% (inactive)	91% (inactive)	0.56% (inactive)	90.4%	91%	-2.99% (inactive)	-0.17% (inactive)
O=C(O)C1CC(=O)N(c2ccc(Br)cc2)C1 (stereo not given)	81.5%	122% (inactive)	81.5% (inactive)	94.6% (inactive)	93.8% (inactive)	4.02% (inactive)	89.8%	93.8%	-6.05% (inactive)	-4.1% (inactive)
Cc1cccc(C(OC(=O)c2ccco2)C(=O)NCc2ccccc2)n1 (stereo not given)	102%	90% (inactive)	102% (inactive)	86.6% (inactive)	96.1% (inactive)	7.79% (inactive)	88.3%	96.1%	-2.03% (inactive)	-1.64% (inactive)
CCOC(=O)c1[nH]cc(-c2ccccc2)c1N1CCOCC1	92.5%	89.5% (inactive)	92.5% (inactive)	98% (inactive)	94.7% (inactive)	9.26% (inactive)	85.5%	94.7%	-2.5% (inactive)	0.55% (inactive)
CCOC(=O)c1[nH]c2ccccc2c1NC(=O)c1ccco1	102%	79% (inactive)	102% (inactive)	106% (inactive)	80.3% (inactive)	-2.98% (inactive)	83.2%	80.3%	-7.03% (inactive)	4.33% (inactive)
COCCOC(=O)C1=C(C)Nc2ncnn2C1c1ccc(F)cc1 (stereo not given)	90%	87.5% (inactive)	90% (inactive)	103% (inactive)	85.8% (inactive)	3.85% (inactive)	82%	85.8%	-3.6% (inactive)	-1.48% (inactive)
COc1ccccc1Nc1ccc(C(=O)NC2CCCCC2)cn1	100%	96% (inactive)	100% (inactive)	106% (inactive)	93.2% (inactive)	12% (inactive)	81.2%	93.2%	-3.92% (inactive)	-3.11% (inactive)
CCOc1ccc(OCc2ccc(C(=O)Nc3cccc(C)n3)o2)cc1	101%	85% (inactive)	101% (inactive)	84.1% (inactive)	93.4% (inactive)	6.08% (inactive)	87.3%	93.4%	-1.58% (inactive)	-1.61% (inactive)
COc1cccc(-c2nnc3sc(-c4ccc(C)cc4)nn23)c1	103%	81% (inactive)	103% (inactive)	57% (inactive)	17.3% (active)	-61.5% (inactive)	78.8%	17.3%	-5.92% (inactive)	-4.03% (inactive)

SMILES	viability [1]	Her2 level [2]	viability [3]	viability [4]	viability [5]	differential viability (reversal) ([6]; H69AR cells + 2 uM doxorubicin)	viability [6, 9]	viability [6, 10]	inhibition [7]	inhibition [8]
Clc1ccc(Cc2nn3c(-c4ccncc4)nnc3s2)cc1	99.5%	107% (inactive)	99.5% (inactive)	101% (inactive)	96.9% (inactive)	-0.11% (inactive)	97%	96.9%	-1.05% (inactive)	15.4% (inactive)
CN(C(=O)c1cc2sccc2n1C)C1CCCCC1	91%	106% (inactive)	91% (inactive)	87.7% (inactive)	100% (inactive)	14.7% (inactive)	85.7%	100%	-7.3% (inactive)	-2.13% (inactive)
CCCc1cc(C(N)=O)c(NC(=O)c2ccco2)s1	102%	73.5% (inactive)	102% (inactive)	94.2% (inactive)	87.3% (inactive)	-5.96% (inactive)	93.3%	87.3%	-3.29% (inactive)	1.15% (inactive)
COc1cc(OC)cc(C(=O)NCc2n[nH]c(=S)n2-c2ccccc2OC)c1	97%	88% (inactive)	97% (inactive)	109% (inactive)	89.4% (inactive)	0.11% (inactive)	89.3%	89.4%	-7.16% (inactive)	-1.33% (inactive)
Cc1cc(C)c(NC(=O)C2CSCCS2)c(C)c1 (stereo not given)	90%	79.5% (inactive)	90% (inactive)	99.7% (inactive)	100% (inactive)	14.1% (inactive)	85.9%	100%	-3.82% (inactive)	-7.17% (inactive)
CN(c1ccccc1)C(c1ccc(F)cc1)c1nnnn1CC1CCCO1 (stereo not given)	104%	98% (inactive)	104% (inactive)	97% (inactive)	94.1% (inactive)	6.48% (inactive)	87.6%	94.1%	-4.32% (inactive)	0.83% (inactive)
CCN(CC)CCOC(=O)c1c(C)oc2ccc(O)cc12	102%	109% (inactive)	102% (inactive)	89.7% (inactive)	95% (inactive)	3.9% (inactive)	91.1%	95%	-0.53% (inactive)	-6.94% (inactive)
O=C(CSc1nc2[nH]ncc2c(=O)n1-c1ccccc1Br)NCc1ccco1	100%	80.5% (inactive)	100% (inactive)	95% (inactive)	82.9% (inactive)	5.05% (inactive)	77.8%	82.9%	-4.61% (inactive)	-1.77% (inactive)
CCN(Cc1cc2ccccc2[nH]c1=O)S(=O)(=O)c1ccccc1	110%	112% (inactive)	110% (inactive)	98.4% (inactive)	87.1% (inactive)	-12.7% (inactive)	99.8%	87.1%	-4.59% (inactive)	-2.38% (inactive)
Cc1cc2c(nn1)CCC/C2=N\O	104%	99% (inactive)	104% (inactive)	123% (inactive)	95.6% (inactive)	3.77% (inactive)	91.8%	95.6%	-4.47% (inactive)	6.72% (inactive)
COC(=O)C(NC(C)=O)(Nc1nc2ccc(S(C)(=O)=O)cc2s1)C(F)(F)F (stereo not given)	96.5%	87.5% (inactive)	96.5% (inactive)	93.8% (inactive)	102% (inactive)	1.18% (inactive)	101%	102%	-2.11% (inactive)	-1.27% (inactive)
N#CC1=C(N)S[C@H](C(=O)C23CC4CC(CC(C4)C2)C3)[C@H]1c1ccncc1	81%	79% (inactive)	81% (inactive)	41% (inactive)	93.7% (inactive)	47.6% (inactive)	46.1%	93.7%	-2.8% (inactive)	4.84% (inactive)
O=C(NCCO)c1cccc2c1C(=O)c1ccccc1-2	97.5%	95.5% (inactive)	97.5% (inactive)	98.4% (inactive)	101% (inactive)	15.4% (inactive)	85.8%	101%	-6.4% (inactive)	-1.48% (inactive)
Cn1c2ccc(F)cc2c2ncn(CCN3CCOCC3)c(=O)c21	88.5%	82.5% (inactive)	88.5% (inactive)	98.6% (inactive)	97.4% (inactive)	6.95% (inactive)	90.4%	97.4%	-6% (inactive)	-3.02% (inactive)
CC(Sc1nnnn1-c1ccccc1)C(=O)Nc1ccc(Cl)cn1 (stereo not given)	87.5%	89% (inactive)	87.5% (inactive)	73.9% (inactive)	92.7% (inactive)	6.54% (inactive)	86.1%	92.7%	-2.76% (inactive)	5.4% (inactive)
CCOc1ccc(CN2CCN(c3cc(C)nc4c5c(C)cc(C)nc5nn34)CC2)cc1	80%	83.5% (inactive)	80% (inactive)	94.2% (inactive)	88.8% (inactive)	-3.18% (inactive)	92%	88.8%	-2.5% (inactive)	-4.36% (inactive)
